Results taken from ChEMBL document CHEMBL3046803, “Synthesis and insecticidal activities of novel anthranilic diamides containing acylthiourea and acylurea” (2012).
Converted amounts (≈) assume the structure as drawn. The source made the active and inactive calls. No cut-off for these calls is given here.

Legend:
Mythimna separata [1] = experiment: Insecticidal activity against Mythimna separata (Oriental armyworm) fourth-instar larvae infected Zea mays leaves assessed as larvicidal activity at 200 mg/L measured 2 days post dose; assay type: functional
Summary of the method: (§1)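 Foliar application test: individual corn (Tangyu 10) leaves were placed on moistened filter paper in Petri dishes.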

Mythimna separata [2] = experiment: Insecticidal activity against Mythimna separata (Oriental armyworm) fourth-instar larvae infected Zea mays leaves assessed as larvicidal activity at 100 mg/L measured 2 days post dose; assay type: functional; summary of the method: as §1
Mythimna separata [3] = experiment: Insecticidal activity against Mythimna separata (Oriental armyworm) fourth-instar larvae infected Zea mays leaves assessed as larvicidal activity at 50 mg/L measured 2 days post dose; assay type: functional; summary of the method: as §1
Mythimna separata [4] = experiment: Insecticidal activity against Mythimna separata (Oriental armyworm) fourth-instar larvae infected Zea mays leaves assessed as larvicidal activity at 20 mg/L measured 2 days post dose; assay type: functional; summary of the method: as §1
Culex pipiens pallens [5] = experiment: Insecticidal activity against Culex pipiens pallens (mosquito) fourth-instar larvae assessed as larvicidal activity at 0.5 mg/L measured 3 days post dose; assay type: functional
Summary of the method: (§2)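 Mosquito larvicidal test: compounds were dissolved in acetone and diluted with distilled water to the test concentrations.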

Culex pipiens pallens [6] = experiment: Insecticidal activity against Culex pipiens pallens (mosquito) fourth-instar larvae assessed as larvicidal activity at 2 mg/L measured 3 days post dose; assay type: functional; summary of the method: as §2
Mythimna separata [7] = experiment: Insecticidal activity against Mythimna separata (Oriental armyworm) fourth-instar larvae infected Zea mays leaves assessed as larvicidal activity at 10 mg/L measured 2 days post dose; assay type: functional; summary of the method: as §1
Mythimna separata [8] = experiment: Insecticidal activity against Mythimna separata (Oriental armyworm) fourth-instar larvae infected Zea mays leaves assessed as larvicidal activity at 5 mg/L measured 2 days post dose; assay type: functional; summary of the method: as §1
Culex pipiens pallens [9] = experiment: Insecticidal activity against Culex pipiens pallens (mosquito) fourth-instar larvae assessed as larvicidal activity at 1 mg/L measured 3 days post dose; assay type: functional; summary of the method: as §2
Plutella xylostella [10] = experiment: Insecticidal activity against Plutella xylostella (diamondback moth) s-instar larvae infected in fresh cabbage leaves assessed as larvicidal activity at 0.01 mg/L measured 2 days post dose; assay type: functional
Summary of the method: (§3)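 Leaf-dip (spray) test: a 200 mg/L stock in DMF was diluted with distilled water. Cabbage leaf disks (6 × 2 cm) were sprayed for 3 s, dried, and placed individually in glass tubes. Each disk received 30 second-instar larvae. Mortality was scored at 2 days; triplicate.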

Plutella xylostella [11] = experiment: Insecticidal activity against Plutella xylostella (diamondback moth) s-instar larvae infected in fresh cabbage leaves assessed as larvicidal activity at 0.1 mg/L measured 2 days post dose; assay type: functional; summary of the method: as §3
Plutella xylostella [12] = experiment: Insecticidal activity against Plutella xylostella (diamondback moth) s-instar larvae infected in fresh cabbage leaves assessed as larvicidal activity at 0.001 mg/L measured 2 days post dose; assay type: functional; summary of the method: as §3
Plutella xylostella [13] = experiment: Insecticidal activity against Plutella xylostella (diamondback moth) s-instar larvae infected in fresh cabbage leaves assessed as larvicidal activity at 1 mg/L measured 2 days post dose; assay type: functional; summary of the method: as §3
Plutella xylostella [14] = experiment: Insecticidal activity against Plutella xylostella (diamondback moth) s-instar larvae infected in fresh cabbage leaves assessed as larvicidal activity at 20 mg/L measured 2 days post dose; assay type: functional; summary of the method: as §3
Plutella xylostella [15] = experiment: Insecticidal activity against Plutella xylostella (diamondback moth) s-instar larvae infected in fresh cabbage leaves assessed as larvicidal activity measured 2 days post dose; assay type: functional; conditions: 48 h; summary of the method: as §3
[16] = target: Voltage-dependent L-type calcium channel, putative (Pediculus humanus subsp. corporis) (UniProt E0VY79); experiment: Inhibition of voltage-dependent L-type calcium channel in Spodoptera exigua neurons assessed as increase in intracellular calcium level at 1000 mg/L measured 10 min post dose by calcium-imaging technique; assay type: cell-based
Voltage-dependent L-type calcium channel, putative (Pediculus humanus subsp. corporis), sequence (E0VY79 as listed by the source): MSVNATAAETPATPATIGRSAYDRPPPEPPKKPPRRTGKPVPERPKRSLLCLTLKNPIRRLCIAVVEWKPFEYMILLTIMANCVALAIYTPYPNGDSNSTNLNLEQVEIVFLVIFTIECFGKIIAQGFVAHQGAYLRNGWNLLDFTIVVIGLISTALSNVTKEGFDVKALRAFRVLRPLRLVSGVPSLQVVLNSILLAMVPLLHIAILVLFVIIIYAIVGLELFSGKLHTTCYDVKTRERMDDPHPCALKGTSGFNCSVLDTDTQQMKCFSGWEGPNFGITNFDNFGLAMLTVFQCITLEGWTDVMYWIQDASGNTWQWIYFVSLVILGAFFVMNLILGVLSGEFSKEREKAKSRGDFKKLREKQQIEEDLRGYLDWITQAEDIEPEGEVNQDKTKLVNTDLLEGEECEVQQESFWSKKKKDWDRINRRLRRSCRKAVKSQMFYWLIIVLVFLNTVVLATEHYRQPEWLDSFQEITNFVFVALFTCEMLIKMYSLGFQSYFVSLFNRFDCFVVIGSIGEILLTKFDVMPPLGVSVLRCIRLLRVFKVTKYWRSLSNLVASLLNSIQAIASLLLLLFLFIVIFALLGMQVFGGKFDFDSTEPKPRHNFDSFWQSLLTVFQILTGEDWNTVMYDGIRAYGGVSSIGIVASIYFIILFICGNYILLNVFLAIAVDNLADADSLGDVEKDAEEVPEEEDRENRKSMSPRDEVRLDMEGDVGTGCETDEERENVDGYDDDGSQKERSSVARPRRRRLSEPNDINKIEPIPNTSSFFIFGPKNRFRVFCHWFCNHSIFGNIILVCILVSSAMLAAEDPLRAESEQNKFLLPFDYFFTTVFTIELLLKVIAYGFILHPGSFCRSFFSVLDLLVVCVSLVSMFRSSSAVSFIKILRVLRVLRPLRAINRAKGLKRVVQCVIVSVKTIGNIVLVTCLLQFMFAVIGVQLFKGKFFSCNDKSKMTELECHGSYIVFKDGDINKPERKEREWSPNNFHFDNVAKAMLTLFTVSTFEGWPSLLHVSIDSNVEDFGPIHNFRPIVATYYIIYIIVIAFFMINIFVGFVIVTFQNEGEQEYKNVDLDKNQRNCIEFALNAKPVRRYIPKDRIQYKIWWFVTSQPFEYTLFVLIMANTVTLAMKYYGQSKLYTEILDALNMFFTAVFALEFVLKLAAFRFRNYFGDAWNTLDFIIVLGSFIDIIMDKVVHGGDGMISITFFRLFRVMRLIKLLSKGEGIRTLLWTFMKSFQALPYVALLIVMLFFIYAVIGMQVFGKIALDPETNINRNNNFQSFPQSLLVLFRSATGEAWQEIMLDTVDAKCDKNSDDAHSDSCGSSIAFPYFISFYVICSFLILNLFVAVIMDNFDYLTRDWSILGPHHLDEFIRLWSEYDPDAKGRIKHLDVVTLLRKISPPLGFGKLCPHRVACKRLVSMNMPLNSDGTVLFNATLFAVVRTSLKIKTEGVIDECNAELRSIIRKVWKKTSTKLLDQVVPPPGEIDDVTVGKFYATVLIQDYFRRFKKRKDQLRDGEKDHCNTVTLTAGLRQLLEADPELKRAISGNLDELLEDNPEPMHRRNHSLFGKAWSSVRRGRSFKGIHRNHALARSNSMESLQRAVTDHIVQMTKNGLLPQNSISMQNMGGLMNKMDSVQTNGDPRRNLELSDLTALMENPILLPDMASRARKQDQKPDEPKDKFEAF
Summary of the method: (§4)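 S. exigua neurons were rinsed in physiological saline (pH 6.9). They were dye-loaded in the dark at 28 °C, either with 10 μM fluo-3-AM for 45 min in standard saline or with 5 μM fluo-5N for 5 h in EGTA Ca-free saline, then rinsed twice. [Ca²⁺]i was imaged on an inverted fluorescence microscope (40× oil, 488/530 nm) over 10 min. F/F₀ is relative to resting baseline; ≥6 repeats; mean ± SD.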

[17] = target: Voltage-dependent L-type calcium channel, putative (Pediculus humanus subsp. corporis) (UniProt E0VY79); experiment: Inhibition of voltage-dependent L-type calcium channel in Spodoptera exigua neurons assessed as change in […] calcium level at 1000 mg/L measured 10 min post dose by calcium-imaging technique; summary of the method: as §4
[18] = target: Voltage-dependent L-type calcium channel, putative (Pediculus humanus subsp. corporis) (UniProt E0VY79); experiment: Inhibition of voltage-dependent L-type calcium channel in Spodoptera exigua neurons assessed as peak intracellular calcium level at 1000 mg/L measured 10 min post dose by calcium-imaging technique relative to initial untreated control; assay type: cell-based; parameters: scale not given: the % may be the effect or the level left; summary of the method: as §4

| Compound | Activity (Mythimna separata [1]) [%] | Activity (Mythimna separata [2]) [%] | Activity (Mythimna separata [3]) [%] | Activity (Mythimna separata [4]) [%] | Activity (Culex pipiens pallens [5]) [%] | Activity (Culex pipiens pallens [6]) [%] | Activity (Mythimna separata [7]) [%] | Activity (Mythimna separata [8]) [%] | Activity (Culex pipiens pallens [9]) [%] | Activity (Plutella xylostella [10]) [%] | Activity (Plutella xylostella [11]) [%] | Activity (Plutella xylostella [12]) [%] | Activity (Plutella xylostella [13]) [%] | Activity (Plutella xylostella [14]) [%] | LC50 (Plutella xylostella [15]) [ng/mL] | Activity [16] | inhibition [17] | Activity [18] [%] |
| --- | --- | --- | --- | --- | --- | --- | --- | --- | --- | --- | --- | --- | --- | --- | --- | --- | --- | --- |
| Cc1cc(Br)cc(C(=O)NC2CC2)c1NC(=O)NC(=O)c1cc(C(F)(F)F)nn1-c1ncccc1Cl | 100 | 0 | – | – | – | – | – | – | – | – | – | – | – | – | – | – | – | – |
| O=C(NC(=O)c1cc(C(F)(F)F)nn1-c1ncccc1Cl)Nc1ccc(Cl)cc1C(=O)NC1CC1 | 30 | – | – | – | – | – | – | – | – | – | – | – | – | – | – | – | – | – |
| Cc1cc(Cl)cc(C(=O)NC(C)(C)C)c1NC(=S)NC(=O)c1cc(Br)nn1-c1ncccc1Cl | 100 | 100 | 100 | 100 | 30 | 100 | 100 | 40 | 90 | – | – | – | – | – | – | – | – | – |
| Cc1cc(Br)cc(C(=O)NC(C)C)c1NC(=S)NC(=O)c1cc(Cl)nn1-c1ncccc1Cl | 100 | 80 | 40 | – | 20 | 90 | – | – | 60 | – | – | – | – | – | – | – | – | – |
| CCNC(=O)c1cc(Cl)cc(C)c1NC(=S)NC(=O)c1cc(C(F)(F)F)nn1-c1ncccc1Cl | 100 | 100 | 100 | 100 | – | – | 100 | 0 | – | 86 | 100 | 29 | 100 | 100 | – | – | – | – |
| CNC(=O)c1cc(Cl)cc(C)c1NC(=S)NC(=O)c1cc(Cl)nn1-c1ncccc1Cl | 100 | 100 | 100 | 100 | – | 70 | 40 | – | 30 | – | – | – | – | – | – | – | – | – |
| Cc1cc(Cl)cc(C(=O)NC2CCCCC2)c1NC(=S)NC(=O)c1cc(C(F)(F)F)nn1-c1ncccc1Cl | 40 | – | – | – | – | – | – | – | – | – | – | – | 0 | 30 | – | – | – | – |
| CNC(=O)c1cc(Cl)cc(C)c1NC(=O)NC(=O)c1cc(C(F)(F)F)nn1-c1ncccc1Cl | 100 | 20 | – | – | – | – | – | – | – | – | – | – | – | – | – | – | – | – |
| Cc1cc(Br)cc(C(=O)NCc2ccccc2)c1NC(=S)NC(=O)c1cc(C(F)(F)F)nn1-c1ncccc1Cl | 100 | 100 | 100 | 100 | – | – | 0 | – | – | 100 | 100 | 57 | 100 | 100 | 0.65 (≈ 0.997 nM) | – | – | – |
| Cc1cc(Cl)cc(C(=O)NC2CC2)c1NC(=S)NC(=O)c1cc(C(F)(F)F)nn1-c1ncccc1Cl | 100 | 100 | 100 | 100 | – | – | 100 | 30 | – | 100 | 100 | 71 | 100 | 100 | 0.25 (≈ 0.449 nM) | – | – | – |
| CNC(=O)c1cc(Cl)cc(C)c1NC(=S)NC(=O)c1cc(C(F)(F)F)nn1-c1ncccc1Cl | 100 | 100 | 100 | 100 | – | – | 100 | 50 | – | 71 | 100 | 43 | 100 | 100 | – | Active | inactive | 112 |
| CCCNC(=O)c1cc(Cl)ccc1NC(=O)NC(=O)c1cc(C(F)(F)F)nn1-c1ncccc1Cl | 0 | – | – | – | – | – | – | – | – | – | – | – | – | – | – | – | – | – |
| Cc1cc(Br)cc(C(=O)NC(C)C)c1NC(=S)NC(=O)c1cc(Br)nn1-c1ncccc1Cl | 100 | 100 | 100 | 100 | 30 | 90 | 100 | 0 | 70 | – | – | – | – | – | – | – | – | – |
